Holding throughout (type): functional
The test system of one assay is Staphylococcus aureus. In words: Antimicrobial activity against Staphylococcus aureus ATCC 6538. In short, it runs like this: (§1)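 Bacteria were subcultured on blood agar for 24 h at 37 °C, then tested by broth microdilution in cation-adjusted Mueller-Hinton broth. Compounds were in DMSO and given as twofold serial dilutions from 1024 down to 1, with a final inoculum of 10^5 CFU/mL. Plates were incubated 48 h at 35 °C. MIC was the lowest concentration preventing visible growth. Growth control was drug-free inoculated broth.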

The subject of another assay is Escherichia coli. The assay can be described thus: Antimicrobial activity against Escherichia coli ATCC 25922. The method, boiled down: as §1
The next assay deals with Candida albicans. In words: Antimicrobial activity against Candida albicans ATCC 10231. In short, it runs like this: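 Yeast was subcultured on Sabouraud dextrose agar for 24 h at 35 °C. It was then tested by NCCLS M27-A broth microdilution in RPMI 1640 buffered with MOPS, pH 7.0. DMSO solutions were diluted twofold from 1024 […]. Final inoculum was 0.5×10^3–2.5×10^3 CFU/mL, read after 48 h at 35 °C. MIC was the lowest concentration visibly inhibiting growth.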

Molecules are shown by their SMILES. Converted amounts (≈) assume the structure as drawn.

For the molecule `Cc1cc(C)c(C/C(=N\OC(=O)c2ccccc2)c2cc3ccccc3o2)c(C)c1`, the minimum inhibitory concentration (MIC) with Staphylococcus aureus was 4 µg/mL (≈ 10.1 µM); against Escherichia coli, 32 µg/mL (≈ 80.5 µM); with Candida albicans, 64 µg/mL (≈ 161 µM).
With `Cc1cc(C)c(C/C(=N/OCC(=O)NN)c2cc3ccccc3o2)c(C)c1`, the results for the MIC against Staphylococcus aureus, against Escherichia coli and against Candida albicans were 256 µg/mL (≈ 701 µM), 64 µg/mL (≈ 175 µM) and 32 µg/mL (≈ 87.6 µM), respectively.
Take `Cc1cc(C)c(CC(=O)CSC#N)c(C)c1`: the MIC with Staphylococcus aureus came to 256 µg/mL (≈ 1100 µM); against Escherichia coli, 256 µg/mL (≈ 1100 µM); in the assay with Candida albicans, 32 µg/mL (≈ 137 µM).
With `Cc1cc(C)c(C/C(=N/O)c2cc3ccccc3o2)c(C)c1`, the MIC against Staphylococcus aureus, against Escherichia coli and in the assay on Candida albicans was 128 µg/mL (≈ 436 µM) each time.
For `Cc1cc(C)c(CC(O)c2cc3ccccc3o2)c(C)c1` (stereo unspecified), the results for the MIC against Staphylococcus aureus, against Escherichia coli and with Candida albicans were 128 µg/mL (≈ 457 µM), 128 µg/mL (≈ 457 µM) and 64 µg/mL (≈ 228 µM), respectively.
Regarding `Cc1cc(C)c(C/C(=N/NC(N)=O)c2cc3ccccc3o2)c(C)c1`, the MIC against Staphylococcus aureus is 128 µg/mL (≈ 382 µM); in the assay with Escherichia coli, 64 µg/mL (≈ 191 µM); with Candida albicans, 64 µg/mL (≈ 191 µM).
For `CO/N=C(\Cc1c(C)cc(C)cc1C)c1cc2ccccc2o1`, the MIC with Staphylococcus aureus was 256 µg/mL (≈ 833 µM); against Escherichia coli, 128 µg/mL (≈ 416 µM); with Candida albicans, 64 µg/mL (≈ 208 µM).
Taken in the same sequence, the figures for `Cc1cc(C)c(CC(O)CCl)c(C)c1` (stereo unspecified) were 128 µg/mL (≈ 602 µM), 64 µg/mL (≈ 301 µM) and 32 µg/mL (≈ 150 µM).
On to `Cc1cc(C)c(CC(=O)CCl)c(C)c1`, for which the minimal inhibitory concentration (MIC) against Staphylococcus aureus stood at 16 µg/mL (≈ 75.9 µM); with Escherichia coli, 64 µg/mL (≈ 304 µM); with Candida albicans it was 16 µg/mL (≈ 75.9 µM).
Consider `CCOC(=O)CO/N=C(\Cc1c(C)cc(C)cc1C)c1cc2ccccc2o1`, for which the minimum inhibitory concentration (MIC) in the assay with Staphylococcus aureus, against Escherichia coli and in the assay with Candida albicans was 256 µg/mL (≈ 675 µM) in each case.
`Cc1cc(C)c(C/C(=N\OC(=O)Cc2ccccc2)c2cc3ccccc3o2)c(C)c1`: the figures for the MIC with Staphylococcus aureus, against Escherichia coli and against Candida albicans were 256 µg/mL (≈ 622 µM), 128 µg/mL (≈ 311 µM) and 128 µg/mL (≈ 311 µM), respectively.
`OC(Cn1cncn1)(Cn1cncn1)c1ccc(F)cc1F` [FLUCONAZOLE] returned an MIC in the assay with Candida albicans of 0.25 µg/mL (≈ 0.816 µM).
As for `C[C@@H](O)[C@H]1C(=O)N2C(C(=O)O)=C(S[C@@H]3CN[C@H](C(=O)N(C)C)C3)[C@H](C)[C@H]12` [MEROPENEM], the figures for the MIC in the assay on Staphylococcus aureus and with Escherichia coli were 1 µg/mL (≈ 2.61 µM) and 0.125 µg/mL (≈ 0.326 µM), respectively.

Broadly, the MIC is the least concentration at which growth counts as inhibited. A higher MIC goes with a less susceptible organism.

The values above are taken from ChEMBL document CHEMBL1149769, “Synthesis and antimicrobial activity of some novel derivatives of benzofuran: part 2. The synthesis and antimicrobial activity of some novel 1-(1-benzofuran-2-yl)-2-mesitylethanone derivatives” (2008).
